An excerpt weighted towards active compounds, which were near 5.3% of everything screened.
T cruzi repl – blocks replication of Trypanosoma cruzi | 300,000 tested, 1.4% active | T. cruzi beta-gal in NIH3T3, luminescence, 90 h | inhibition, % (no concentration beside the values) | AID 1885;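 active means mean inhibition across valid replicates above about 55%, limit read from the data; inconclusive means mean below that limit but half or more replicates reach it; inactive means mean below it, under half of replicates reach it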;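 further: signal also drops with host cell toxicity which is not excluded here; 0% = plate median of DMSO wells and 100% = zero luminescence signal; higher percent means less beta-gal luminescence so fewer parasites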
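compound dosing = single 50 nL compound addition per well in DMSO | material = NIH/3T3 host cells with β-galactosidase reporter T. cruzi | input = 5,000 host fibroblasts per well | timing = ≥90 h infection period, 3 h prior cell attachment | read-out basis = percent inhibition of parasite-derived β-gal signal | detection = GalScreen β-gal luminescence, detergent lysis, 60 min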
NALP3 yeast inh – inhibitors of NALP3 inflammasome in yeast; Yeast reconstituted NLRP3/ASC/caspase-1, beta-gal luminescence, 24 h; inhibition, % at 10 µM; 330,000 tested, 0.39% active; AID 2825;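 active means inhibition of 50% or more; inactive means inhibition below 50%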;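 further: plate controls were induced DMSO wells for no effect and uninduced yeast grown without galactose for full effect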
CSC inhib – cancer stem cell inhibition. cancer stem cell-like cells viability, luminescence. inhibition, % at 7.5 µM. 300,000 tested, 1.1% active. AID 2717; in the data active means inhibition above about 75%; inconclusive means no clear call, values can overlap the other calls; tested in HMLE shEcad cells
Beta apoptosis – blocks beta cell apoptosis; INS-1E cytokine-induced death, ATP luminescence, 48 h; percent of positive-control rescue, neutral wells zero; protection from apoptosis, % (no concentration beside the values); 300,000 tested, 0.8% active;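 active means Every replicate reaches about 75%, or at least half do and their mean reaches it too, limit read from the data; inconclusive means At least half of replicates reach the limit but their mean does not; inactive means Under half of replicates reach the limit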;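 further: 0% = cytokine-treated negative control wells and 100% = positive control rescue; higher means more ATP so stronger rescue from cytokine killing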
Calb FLC – C. albicans growth modulation with fluconazole. C. albicans CaCi-2 + fluconazole, Alamar Blue growth, 48 h. growth inhibition, % (no concentration beside the values). 300,000 tested, 0.57% active;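 active means growth inhibition above about 58% in most replicates, limit read from the data, passing the limit was not always enough; inconclusive means exactly half the replicates above a set limit; inactive means most replicates below a set limit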;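 further: all wells also contain fluconazole at 8 µg/ml as a sub-toxic cotreatment; 0% = median of DMSO wells and 100% = median of geldanamycin control wells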
Mdm2-MdmX inh – inhibitors of human Mdm2/MdmX interaction; inhibition, % at 8 µM; SaOS-2 split-luciferase Mdm2/MdmX complementation, luminescence; 330,000 tested, 3% active;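 active means inhibition of at least 50% at 8 µM in the primary screen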
Target sequence (O15151 whole entry, looked up): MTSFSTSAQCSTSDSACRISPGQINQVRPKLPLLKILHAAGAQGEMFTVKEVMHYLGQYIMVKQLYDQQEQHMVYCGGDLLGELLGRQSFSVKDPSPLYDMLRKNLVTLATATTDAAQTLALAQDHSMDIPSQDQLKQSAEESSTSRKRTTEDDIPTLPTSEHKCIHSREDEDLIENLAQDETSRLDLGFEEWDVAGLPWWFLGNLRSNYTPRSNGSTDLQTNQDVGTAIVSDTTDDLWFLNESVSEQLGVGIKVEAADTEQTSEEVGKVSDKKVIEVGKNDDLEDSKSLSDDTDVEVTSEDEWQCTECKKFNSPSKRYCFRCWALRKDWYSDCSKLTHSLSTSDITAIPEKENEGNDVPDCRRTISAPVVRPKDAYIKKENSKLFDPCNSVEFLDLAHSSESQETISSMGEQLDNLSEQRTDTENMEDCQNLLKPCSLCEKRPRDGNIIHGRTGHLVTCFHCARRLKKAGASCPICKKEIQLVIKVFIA
Target sequence (Q00987 whole entry, looked up): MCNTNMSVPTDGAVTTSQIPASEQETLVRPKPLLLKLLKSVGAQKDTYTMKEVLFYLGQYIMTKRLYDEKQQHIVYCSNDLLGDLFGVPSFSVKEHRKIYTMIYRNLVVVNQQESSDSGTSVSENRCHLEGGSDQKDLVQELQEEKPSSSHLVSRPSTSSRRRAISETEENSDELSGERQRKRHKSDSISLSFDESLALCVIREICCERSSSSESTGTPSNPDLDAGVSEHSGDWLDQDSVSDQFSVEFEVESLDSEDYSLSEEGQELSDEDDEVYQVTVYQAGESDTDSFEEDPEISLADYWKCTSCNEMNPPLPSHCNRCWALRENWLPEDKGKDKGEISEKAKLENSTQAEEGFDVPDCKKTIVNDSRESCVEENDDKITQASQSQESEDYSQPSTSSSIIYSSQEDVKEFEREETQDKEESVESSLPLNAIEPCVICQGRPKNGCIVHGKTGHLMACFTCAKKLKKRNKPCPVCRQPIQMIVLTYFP
* marks the source's active call; other numbers are inactive results; u = inconclusive; x = no result given.

SMILES | T cruzi repl | NALP3 yeast inh | CSC inhib | Beta apoptosis | Calb FLC | Mdm2-MdmX inh
COC(=O)C1CCN(Cc2c(C(=O)N3C[C@@H](C)O[C@@H](C)C3)nc3ccc(Cl)cn23)CC1 | -14 | -2 | -6 | -2 | 87* | 4
COc1ccc(Cn2c(=S)[nH]c3ccsc3c2=O)cc1 | 0 | -7 | 4 | 0 | 23 | 1
Cc1ccccc1C1C(C#N)=C2N=C(N)c3c(sc4c3CCCCC4)N2C2=C1C(=O)CC(C)(C)C2 (stereo not given) | 58* | 5 | 11 | -4 | -10 | 39
O=C(CCCN1C(=O)S/C(=C/C=C/c2ccccc2)C1=O)Nc1ccc(C(=O)O)cc1 | -27 | 10 | 5 | -8 | -25 | 14
CCc1ccc(NS(=O)(=O)c2ccc(OC)c3ncccc23)cc1 | -3 | 4 | -8 | 2 | 0 | 14
CC(C)(C)C(=O)Cn1ncc(Br)c(Br)c1=O | 61* | x | x | x | 30 | x
CCOc1cc(CNCCc2ccccc2)ccc1OCC(=O)NC(C)(C)C | 36 | 10 | 12 | -1 | -4 | 28
Cc1cccc(N2CCN(c3nc(C)cc(C)c3C#N)CC2C)c1 (stereo not given) | 65* | 16 | 30 | -2 | 90* | 2
CC(C)[C@H](CO)Nc1nc(Nc2ccc(Cl)c(C(=O)O)c2)c2ncn(C(C)C)c2n1 | -20 | 10 | 10 | -3 | 10 | 15
CCCn1c(CN2CCN(C(=O)c3ccco3)CC2)nc2cc(S(=O)(=O)N(C)C)ccc21 | x | 4 | x | x | x | 28
O=C(Nc1ccccc1N1CCN(C(=O)c2ccccc2)CC1)c1cc(Br)ccc1Cl | 19 | 17 | 2 | 3 | 7 | 13
c1ccc2sc(Sc3ncnc4sccc34)nc2c1 | 39 | 11 | 13 | -44 | -13 | 44
CCn1ncc(CN2CCCC(C(=O)c3cccc(OC(C)C)c3)C2)c1C (stereo not given) | 65* | 17 | 24 | -7 | -10 | -12
Cc1c2c(n3c(nc4ccccc43)c1C#N)N(CCCN(C)C)CC2 | 63* | 3 | -14 | 5 | 3 | 13
Cc1cc(C)c2c3c(sc2n1)C1(CCSCC1)C(C#N)=C(N)O3 | 64* | 4 | 14 | 12 | -13 | 29
Cc1ccc(SC[C@H](C)CN2CC[C@H](C(C)(C)C)CCC2=O)cc1 | 29 | 9 | 76* | 1 | -5 | -13
CCOC(=O)c1nn(-c2ccc(F)cc2)c(-c2ccccc2)c1C(=O)c1ccccc1 | 39 | 18 | 78* | 24 | 23 | -7
CCc1ccc(NC(=O)N(Cc2cccnc2)Cc2ccco2)cc1 | x | -20 | -11 | 2 | -12 | -21
CC(C)(C)c1ccc(NC(=O)COc2ccc(-n3ccnc3)cc2)cc1 | 59* | 14 | 51 | 2 | -18 | 20
COc1cc(C(=O)NCC(c2cccnc2)N2CCN(c3ccc(F)cc3)CC2)cc(OC)c1OC (stereo not given) | 71* | -3 | 2 | 4 | x | 17
C#CCOCCOCCOCCNc1nc(N2CCN(C(=O)CCCCCCCCCCNC(=O)[C@H](CCCCN)n3cc(CCO)nn3)CC2)nc(N2CCN(C(=O)CCCCCCCCCCNC(=O)[C@H](CCCN=C(N)N)n3cc(C[C@@H](C)CC)nn3)CC2)n1 | x | 16 | 135* | 63 | x | 11
CC(C)n1c(N2CCCC2)nc2c1c(=O)[nH]c(=O)n2C | -10 | 7 | -7 | 2 | 4 | 7
CCC(=O)NNc1ccc(Br)cc1 | -10 | 25 | 80* | 4 | -31 | 1
COc1ccc(C(=O)NC(=S)Nc2ccccc2[N+](=O)[O-])cc1OC | -4 | 15 | x | -5 | -5 | 17
N#C/C(=C\c1ccccc1[N+](=O)[O-])C(=O)NC1CCCCC1 | -3 | 22 | -8 | -8 | 4 | 3
SMILES | T cruzi repl | NALP3 yeast inh | CSC inhib | Beta apoptosis | Calb FLC | Mdm2-MdmX inh
O=[N+]([O-])c1cc(Oc2cccnc2)cc([N+](=O)[O-])c1 | 61* | 21 | x | 24 | 19 | -22
COc1ccc(S(=O)(=O)/N=C2/NC(=O)/C(=C\c3cc(OC)c(OC)cc3[N+](=O)[O-])S2)cc1 | -3 | 5 | -5 | -4 | -9 | 26
NC(=S)N/N=C/c1ncc(C(F)(F)F)cc1Cl | 17 | 27 | 91* | 65 | 0 | 47
C/C(Cl)=C/Cc1c(C)[nH]c2c(ccc3ccccc32)c1=O | 24 | 19 | -20 | 24 | -2 | 21
CN(C)c1ccc(/C=C/c2nc3ccccc3c(=O)[nH]2)cc1 | -11 | 11 | 84* | 33 | 4 | -49
C[C@H](CO)N1C[C@H](C)[C@@H](CN(C)C(=O)NC2CCCCC2)Oc2c(NC(=O)Nc3ccc4c(c3)OCO4)cccc2C1=O | x | 9 | 6 | -3 | x | 24
O=[N+]([O-])c1nn(-c2ccc(Cl)cc2)n(O)c1=NCc1ccccc1 | 14 | -29 | 7 | -2 | 3 | 8
Cn1c(=O)cc(OCCCC(=O)Nc2cccnc2)c2ccccc21 | -4 | -7 | -10 | -5 | 111* | 25
COc1cc(NC(=O)CSc2ncnc3c2cnn3Cc2ccccc2)cc(OC)c1 | -20 | 12 | 16 | 1 | -15 | -9
CCn1c(NCc2cc(Br)ccc2NS(=O)(=O)c2ccc(C)cc2)nc2ccccc21 | 64* | 8 | 17 | 10 | 0 | 17
COc1cc(Br)c(CCNC(=O)Cc2ccccc2)cc1OC | -12 | 8 | -2 | 2 | 38 | -29
COc1ccc(-n2nc([N+](=O)[O-])c(=NCCc3cccc(C)c3)n2O)cc1 | 63* | -4 | -3 | -4 | 0 | -3
OCCC1CN(Cc2cccc(C(F)(F)F)c2)CCN1Cc1ccccc1 (stereo not given) | 55* | 20 | 18 | 0 | -12 | 6
O=C(Nc1cccc2ccccc12)c1ccc([N+](=O)[O-])s1 | 57* | 11 | 33 | 8 | 16 | 48
COc1cc(-c2nc3ccccc3s2)ccc1O | -16 | 26 | 21 | 2 | 2 | -121
CC(C)c1ccc(C(=O)NCCCN(C)C)cc1 | 60* | 10 | -9 | -2 | -5 | -2
CC(C)Cc1ccc(CN2CCCC(NC(=O)CCn3cnnn3)C2)cc1 (stereo not given) | 56* | 27 | -6 | x | 19 | 11
C=CCn1c(CSc2ccccc2[N+](=O)[O-])n[nH]c1=S | -13 | 20 | -17 | -6 | 1 | 9
O=C(c1cc(-c2ccc(O)cc2)on1)N1CCN(c2ccccc2)CC1 | -9 | 16 | 104* | -1 | 6 | -2
CC12CCC(C/C1=N\N=C1\NC(=O)/C(=C\c3cccc(Br)c3)S1)C2(C)C (stereo not given) | 19 | 18 | 105* | 20 | 2 | 17
CCN(Cc1cccc(OC)c1)CC1CCCN(CCc2cccc(OC)c2)C1 (stereo not given) | 53 | 30 | 36 | 8 | -18 | 19
C=CCc1cc(Cl)ccc1OCCOCCNC(C)CC (stereo not given) | 45 | 22 | 131* | 10 | -33 | 25
CCc1ccc(-c2cc(C)no2)cc1S(=O)(=O)NCc1ccco1 | 3 | 18 | -15 | -1 | 29 | 21
CC(=O)c1ccc(NC(=O)Nc2cccc3ccccc23)cc1 | x | 26 | -4 | -2 | 81* | -14
